Test results: publication PMC4284021 (The Journal of Pharmacy and Pharmacology, 2014)
Several values for one entry are separate records, joined by “and”; a condition that tells them apart may be missing. Equal values may be shown once. Marks after values point to notes of the source that are not given here.

Experiments:
[1] = tested on: apolipoproteins (apo AI, apo AII, apo B, apo E); experiment: Apolipoprotein concentrations by immunoturbidimetric methods in healthy subjects; format: in vivo, human; settings: for Ratio of apo B/apo AI: Mean % change vs placebo (90 % CI) / Apo AI: Mean % change from baseline (90% CI) / Apo AI: Mean % change vs placebo (90 % CI) / Apo AII: Mean % change from baseline (90% CI) / Apo AII: Mean % change vs placebo (90 % CI) / Apo B: Mean % change from baseline (90% CI) / Apo B: Mean % change vs placebo (90 % CI) / Apo E: Mean % change from baseline (90% CI) / Apo E: Mean % change vs placebo (90 % CI) / Ratio of apo B/apo AI: Mean % change from baseline (90% CI): day 14
How it was run: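 Healthy adults took placebo or test compound (10, 100, 300, 600 mg) as capsules once daily with a low-fat meal for 14–15 days. Apo AI, AII, B and E were measured by immunoturbidimetry on a Roche Modular analyser. Values are percent change from baseline to Day 14, including all randomized subjects given at least one dose.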

[2] = tested on: healthy subjects; experiment: 24-h ambulatory blood pressure monitoring; format: in vivo, human; settings: for effect on 24-h ambulatory systolic or diastolic blood pressure: 600 mg compared with placebo
How it was run: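 Double-blind crossover cohort (n = 15): placebo or 600 mg/day oral test compound for 14 days, then the other treatment after a 21-day washout. Subjects wore the ambulatory monitor about 12 h before Day 1 baseline. On Day 14, dosing came about 1 h after monitoring began. Readings every 20 min by day, every 30 min at night. The first hour was excluded. Value is mean SBP/DBP over the 24 h after dosing.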

[3] = tested on: healthy subjects; experiment: Safety and tolerability monitoring; format: in vivo, human
How it was run: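 All enrolled subjects were monitored on placebo or once-daily 10–600 mg oral capsules for up to 15 days. Monitoring covered vital signs, serum and plasma electrolytes, plasma renin activity, aldosterone, plasma and salivary cortisol, and adverse events coded by MedDRA 11.0 preferred term.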

[4] = tested on: healthy volunteers; settings: doses of up to 1200 mg for 10 days; cited from earlier work
[5] = 600 mg, 24-h ABPM, Day 1 (baseline), mean (90% CI)
[6] = 600 mg/day for 14 days, 24-h ABPM
[7] = 600 mg/day for 14 days, 24-h ABPM, (90% CI)
[8] = 600 mg/day, 24-h ABPM, Day 14, mean (90% CI)

SMILES: Cc1cc(C)c2c(c1)[C@@H](N(Cc1cc(C(F)(F)F)cc(C(F)(F)F)c1)c1nnn(C)n1)CCCN2C[C@H]1CC[C@H](C(=O)O)CC1 [evacetrapib]
- Ratio of apo B/apo AI: Mean % change vs placebo (90 % CI) ([1]; 100 mg/day): −51.60 (−59.36, −43.83) ^*** %
- Apo AI: Mean % change from baseline (90% CI) ([1]; 300 mg/day): 28.75 (23.70, 33.80) %
- Apo AI: Mean % change vs placebo (90 % CI) ([1]; 300 mg/day): 40.50 (31.66, 49.34) ^*** %
- Apo AII: Mean % change from baseline (90% CI) ([1]; 300 mg/day): 11.93 (7.75, 16.10) %
- Apo AII: Mean % change vs placebo (90 % CI) ([1]; 300 mg/day): 17.52 (10.86, 24.17) ^*** %
- Apo B: Mean % change from baseline (90% CI) ([1]; 300 mg/day): −18.85 (−22.45, −15.25) %
- Apo B: Mean % change vs placebo (90 % CI) ([1]; 300 mg/day): −25.81 (−32.59, −19.04) ^*** %
- Apo E: Mean % change from baseline (90% CI) ([1]; 300 mg/day): 76.75 (62.23, 91.28) %
- Apo E: Mean % change vs placebo (90 % CI) ([1]; 300 mg/day): 65.40 (40.39, 90.42) ^*** %
- Ratio of apo B/apo AI: Mean % change from baseline (90% CI) ([1]; 300 mg/day): −35.69 (−39.92, −31.46) %
- Ratio of apo B/apo AI: Mean % change vs placebo (90 % CI) ([1]; 300 mg/day): −55.45 (−63.26, −47.63) ^*** %
- decrease in apo B ([1]; 600 mg, Day 14, vs placebo): 26% and 26.1%
- decrease in apo B/AI ratio ([1]; 600 mg, Day 14, vs placebo): 56.5%
- Apo AI: Mean % change from baseline (90% CI) ([1]; 600 mg/day): 29.93 (24.51, 35.35) %
- Apo AI: Mean % change vs placebo (90 % CI) ([1]; 600 mg/day): 42% and 41.7% and 41.69 (32.70, 50.67) ^*** %
- Apo AII: Mean % change from baseline (90% CI) ([1]; 600 mg/day): 12.91 (8.06, 17.77) %
- Apo AII: Mean % change vs placebo (90 % CI) ([1]; 600 mg/day): 18.5% and 18.50 (11.71, 25.29) ^*** %
- Apo B: Mean % change from baseline (90% CI) ([1]; 600 mg/day): −19.17 (−22.94, −15.41) %
- Apo B: Mean % change vs placebo (90 % CI) ([1]; 600 mg/day): −26.14 (−32.97, −19.30) ^*** %
- Apo E: Mean % change from baseline (90% CI) ([1]; 600 mg/day): 85.48 (65.47, 105.49) %
- Apo E: Mean % change vs placebo (90 % CI) ([1]; 600 mg/day): 74.1% and 74.13 (47.95, 100.31) ^*** %
- Ratio of apo B/apo AI: Mean % change from baseline (90% CI) ([1]; 600 mg/day): −36.74 (−41.23, −32.25) %
- Ratio of apo B/apo AI: Mean % change vs placebo (90 % CI) ([1]; 600 mg/day): −56.50 (−64.39, −48.61) ^*** %
- effect on 24-h ambulatory systolic or diastolic blood pressure [2]: No significant differences
- effect on 24-h ambulatory systolic or diastolic blood pressure ([2]; listed as Evacetrapib): did not produce any significant effect
- correlation between exposure and blood pressure (Spearman's rank correlation coefficient) ([2]; 600 mg crossover cohort, P = 0.964): 0.00954
- Diastolic blood pressure, Day 1 mean [2, 5]: 68.27 (64.82, 71.72) mmHg
- Systolic blood pressure, Day 1 mean [2, 5]: 112.16 (109.12, 115.19) mmHg
- Diastolic blood pressure, Difference (comparison with placebo) [2, 6]: −2.28 mmHg
- Systolic blood pressure, Difference (comparison with placebo) [2, 6]: −1.96 mmHg
- Diastolic blood pressure, LS mean change [2, 7]: 0.60 (−1.45, 2.65) mmHg
- Systolic blood pressure, LS mean change [2, 7]: −0.27 (−2.64, 2.11) mmHg
- Diastolic blood pressure, Day 14 mean [2, 8]: 73.72 (70.26, 77.18) mmHg
- Systolic blood pressure, Day 14 mean [2, 8]: 118.28 (113.78, 122.77) mmHg
- severity of adverse events ([3]; 10–600 mg): mild to moderate
- tolerability ([3]; 10–600 mg for up to 15 days): generally well tolerated
- changes in routine serum chemistries (liver transaminases, complete blood counts, urinalysis) ([3]; in vivo): No clinically relevant changes
- effect on aldosterone ([3]; multiple daily doses): no effect
- subjects reporting rash-related AEs (discontinued the study) ([3]; two at 300 mg, two at 600 mg): Four
- QT interval prolongation [4]: no evidence of QT interval prolongation
- tolerability [4]: well tolerated
